Common to all, as to type: functional
The test system of assay [1] is Mycobacterium tuberculosis. The assay is described as follows: Antimycobacterial activity against Mycobacterium tuberculosis H37Rv after 21 days by serial dilution technique. Particulars: 504 h. Put shortly: (§1)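 H37Rv kept on L–J medium at 37 °C. Inoculum made by homogenizing growth with glass beads in Tween-albumin Middlebrook 7H9, letting large particles settle, and adjusting the supernatant to 3 ×10⁸ CFU by McFarland standard, with CFU/mL checked by plating. 0.1 mL went onto L–J slants with Gruft supplement holding serially diluted compound. Incubated 37 °C, read at 14, 21, 30 days. MIC was the lowest concentration with clear tubes; triplicate.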

The test system of assay [2] is Mycobacterium tuberculosis. The assay is described as follows: Antimycobacterial activity against Mycobacterium tuberculosis H37Rv after 14 days by serial dilution technique. The conditions noted are these: 336 h. In a few lines:
as §1

The test system of assay [3] is Mycobacterium tuberculosis. The assay can be described thus: Antimycobacterial activity against Mycobacterium tuberculosis H37Rv after 30 days by serial dilution technique. Put shortly: as §1

Values after ≈ are worked out from the molar mass of the structure shown. Where only a bound is given, the exact number is not on record here.

In the case of `CCOC(=O)C1=C(Nc2ccccc2Cl)N=C(c2ccccc2)N2CCN=C12`, the minimal inhibitory concentration (MIC) in assay [1], in assay [2] and in assay [3] was > 200 µg/mL in each case.
On to `CCOC(=O)C1=C(Nc2ccc(OC)cc2)N=C(c2ccccc2)N2CCN=C12`, for which the MIC in assay [1] was 5 µg/mL (≈ 12.8 µM); in assay [2], 5 µg/mL (≈ 12.8 µM); in assay [3] it was 50 µg/mL (≈ 128 µM).
As for `CCOC(=O)C1=C(Nc2ccccc2)N=C(c2ccccc2)N2CCN=C12`, the values for the MIC in assay [1], in assay [2] and in assay [3] were 50 µg/mL (≈ 139 µM), 50 µg/mL (≈ 139 µM) and 100 µg/mL (≈ 277 µM), respectively.
As for `CCOC(=O)C1=C(Nc2cccc(C(F)(F)F)c2)N=CN2CCN=C12`, the figures for the MIC in assay [1], in assay [2] and in assay [3] were 100 µg/mL (≈ 284 µM), 100 µg/mL (≈ 284 µM) and > 200 µg/mL, respectively.
As to `CCOC(=O)C1=C(Nc2ccc(Cl)cc2)N=CN2CCN=C12`, the minimum inhibitory concentration (MIC) in assay [1] was 5 µg/mL (≈ 15.7 µM); in assay [2], 5 µg/mL (≈ 15.7 µM); in assay [3] it was 20 µg/mL (≈ 62.7 µM).
In the case of `CCOC(=O)C1=C(NCc2ccccc2)N=CN2CCN=C12`, the MIC in assay [1] amounted to 20 µg/mL (≈ 67 µM); in assay [2], 20 µg/mL (≈ 67 µM); in assay [3] it was 100 µg/mL (≈ 335 µM).
For the compound `CCOC(=O)C1=C(Nc2ccccc2C)N=CN2CCN=C12`, the minimal inhibitory concentration (MIC) in assay [1], in assay [2] and in assay [3] was > 200 µg/mL each time.
Regarding `CCOC(=O)C1=C(Nc2ccccc2F)N=C(c2ccccc2)N2CCN=C12`, the MIC in assay [1], in assay [2] and in assay [3] was > 200 µg/mL each time.
Regarding `CCOC(=O)C1=C(Nc2ccc(Cl)cc2)N=C(c2ccccc2)N2CCN=C12`, the values for the MIC in assay [1], in assay [2] and in assay [3] were 20 µg/mL (≈ 50.7 µM), 20 µg/mL (≈ 50.7 µM) and 50 µg/mL (≈ 127 µM), respectively.
In the case of `CCOC(=O)C1=C(Nc2ccccc2F)N=CN2CCN=C12`, the minimal inhibitory concentration (MIC) in assay [1] came out at 5 µg/mL (≈ 16.5 µM); in assay [2] it was 5 µg/mL (≈ 16.5 µM); in assay [3] it was 50 µg/mL (≈ 165 µM).
For `CCOC(=O)C1=C(Nc2ccc(C)cc2)N=CN2CCN=C12`, the MIC in assay [1] worked out at 5 µg/mL (≈ 16.8 µM); in assay [2] it was 5 µg/mL (≈ 16.8 µM); in assay [3] it was 50 µg/mL (≈ 168 µM).
On to `CCOC(=O)C1=C(Nc2ccc(Br)cc2)N=C(c2ccccc2)N2CCN=C12`, for which the values for the MIC in assay [1], in assay [2] and in assay [3] were 100 µg/mL (≈ 228 µM), 100 µg/mL (≈ 228 µM) and > 200 µg/mL, respectively.
For the compound `CCOC(=O)C1=C(NC)N=C(c2ccccc2)N2CCN=C12`, the MIC in assay [1], in assay [2] and in assay [3] was > 200 µg/mL throughout.
Turning to `CCOC(=O)C1=C(Nc2ccccc2C)N=C(c2ccccc2)N2CCN=C12`, the figures for the MIC in assay [1], in assay [2] and in assay [3] were 100 µg/mL (≈ 267 µM), 100 µg/mL (≈ 267 µM) and > 200 µg/mL, respectively.
On to `CCOC(=O)C1=C(Nc2ccc(C)cc2)N=C(c2ccccc2)N2CCN=C12`, for which the MIC in assay [1] was 100 µg/mL (≈ 267 µM); in assay [2], 100 µg/mL (≈ 267 µM); in assay [3], > 200 µg/mL.
For `CCOC(=O)C1=C(NC)N=CN2CCN=C12`, the MIC in assay [1], in assay [2] and in assay [3] was > 200 µg/mL throughout.
With `CCOC(=O)C1=C(Nc2ccccc2)N=CN2CCN=C12`, the figures for the MIC in assay [1], in assay [2] and in assay [3] were 20 µg/mL (≈ 70.3 µM), 20 µg/mL (≈ 70.3 µM) and 50 µg/mL (≈ 176 µM), respectively.
On to `CCOC(=O)C1=C(Nc2cccc(Cl)c2)N=C(c2ccccc2)N2CCN=C12`, for which the MIC in assay [1], in assay [2] and in assay [3] was > 200 µg/mL each time.
`CCOC(=O)C1=C(Nc2ccc(F)cc2)N=CN2CCN=C12`: the MIC was 5 µg/mL (≈ 16.5 µM) in assay [1], 5 µg/mL (≈ 16.5 µM) in assay [2] and 20 µg/mL (≈ 66.2 µM) in assay [3].
`CCOC(=O)C1=C(NCc2ccccc2)N=C(c2ccccc2)N2CCN=C12`: the MIC in assay [1], in assay [2] and in assay [3] was > 200 µg/mL each time.
On to `CCNC1=C(C(=O)OCC)C2=NCCN2C=N1`, for which the MIC in assay [1], in assay [2] and in assay [3] was > 200 µg/mL throughout.
With `CCOC(=O)C1=C(Nc2ccc(F)cc2)N=C(c2ccccc2)N2CCN=C12`, the values for the MIC in assay [1], in assay [2] and in assay [3] were 5 µg/mL (≈ 13.2 µM), 5 µg/mL (≈ 13.2 µM) and 20 µg/mL (≈ 52.9 µM), respectively.
In the case of `CCOC(=O)C1=C(Nc2ccccc2OC)N=C(c2ccccc2)N2CCN=C12`, the MIC in assay [1], in assay [2] and in assay [3] was > 200 µg/mL throughout.
With `CCOC(=O)C1=C(Nc2ccc(OC)cc2)N=CN2CCN=C12`, the MIC is 2 µg/mL (≈ 6.36 µM) in assay [1], 2 µg/mL (≈ 6.36 µM) in assay [2] and 20 µg/mL (≈ 63.6 µM) in assay [3].
Consider `CCOC(=O)C1=C(Nc2cccc(C)c2)N=CN2CCN=C12`, for which the MIC in assay [1], in assay [2] and in assay [3] was > 200 µg/mL in each case.
Turning to `CCOC(=O)C1=C(Nc2cccc(Cl)c2)N=CN2CCN=C12`, the MIC in assay [1], in assay [2] and in assay [3] was > 200 µg/mL each time.
Regarding `CCOC(=O)C1=C(Nc2ccc(Br)cc2)N=CN2CCN=C12`, the MIC in assay [1] was found to be 50 µg/mL (≈ 138 µM); in assay [2] it was 50 µg/mL (≈ 138 µM); in assay [3] it was 100 µg/mL (≈ 275 µM).
Turning to `CCOC(=O)C1=C(Nc2ccccc2OC)N=CN2CCN=C12`, the MIC in assay [1], in assay [2] and in assay [3] was > 200 µg/mL in each case.
Turning to `CCNC1=C(C(=O)OCC)C2=NCCN2C(c2ccccc2)=N1`, the MIC in assay [1], in assay [2] and in assay [3] was > 200 µg/mL each time.
Consider `CCOC(=O)C1=C(Nc2ccccc2Cl)N=CN2CCN=C12`, for which the MIC in assay [1], in assay [2] and in assay [3] was > 200 µg/mL throughout.
Regarding `NCC[C@H](O)C(=O)N[C@@H]1C[C@H](N)[C@@H](O[C@H]2O[C@H](CN)[C@@H](O)[C@H](O)[C@H]2O)[C@H](O)[C@H]1O[C@H]1O[C@H](CO)[C@@H](O)[C@H](N)[C@H]1O` [AMIKACIN], the MIC in assay [1], in assay [2] and in assay [3] was 2 µg/mL (≈ 3.42 µM) throughout.
On to `CO[C@H]1/C=C/O[C@@]2(C)Oc3c(C)c(O)c4c(c3C2=O)C2=NC3(CCN(CC(C)C)CC3)NC2=C(NC(=O)/C(C)=C\C=C\[C@H](C)[C@H](O)[C@@H](C)[C@@H](O)[C@@H](C)[C@H](OC(C)=O)[C@@H]1C)C4=O` [RIFABUTIN], for which the MIC in assay [1], in assay [2] and in assay [3] was 0.05 µg/mL (≈ 0.059 µM) each time.

Source of the values: ChEMBL document CHEMBL1154153, “Design, synthesis and antimycobacterial activity of some novel imidazo[1,2-c]pyrimidines” (2009).
